# From ChEMBL document CHEMBL1122299, “Potential cerebral perfusion agents: synthesis and evaluation of a radioiodinated vinylalkylbarbituric acid analogue” (J Med Chem, 1983)
# What was measured:
# Rattus norvegicus [1] = test: Distribution of radioactivity in liver tissue of rats at 5 mins after an intravenous injection; Value expressed as mean % injected dose, Range- 2.49-2.82; type: ADME, organism-based; details: in vivo
# Outline: (§1)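 Female Fischer 344 rats (10–12 wk, 170–200 g; food and water ad libitum) under ether received 7.95 μCi 125I-labeled agent (sp act ~155 mCi/mmol) in pH 7.4 phosphate buffer, filtered, via lateral tail vein. Four rats per time point (2 min–1 day). Killed by cervical fracture under ether; organs excised, saline-rinsed, blotted, weighed, gamma-counted; mean % injected dose/g with range.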
# Rattus norvegicus [2] = test: Distribution of radioactivity in brain tissue of rats at 30 mins after an intravenous injection; Value expressed as mean % injected dose, Range- 0.25-0.37; type: ADME, organism-based; details: in vivo, 0.5 h; outline: as §1
# Rattus norvegicus [3] = test: Distribution of radioactivity in brain tissue of rats at 1 hr after an intravenous injection; Value expressed as mean % injected dose, Range- 0.18-0.22; type: ADME, organism-based; details: in vivo; outline: as §1
# Rattus norvegicus [4] = test: Distribution of radioactivity in lung tissue of rats at 2 hr after an intravenous injection; Value expressed as mean % injected dose, Range- 0.47-0.58; type: ADME, organism-based; details: in vivo; outline: as §1
# Rattus norvegicus [5] = test: Ratio between the distribution of radioactivity of brain to that of blood tissue of rats at 5 min after an intravenous administration; type: ADME, organism-based
# Outline: (§2)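 Same rats (four per time point, 2 min–1 day) after a 7.95 μCi tail-vein dose of 125I-labeled agent in pH 7.4 phosphate buffer. Brain and blood were excised, weighed and gamma-counted as % injected dose/g. The ratio compares brain to blood radioactivity and is reported as a mean.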
# Rattus norvegicus [6] = test: Distribution of radioactivity in heart tissue of rats at 4 hr after an intravenous injection; Value expressed as mean % injected dose, Range- 0.16-0.2; type: ADME, organism-based; details: in vivo; outline: as §1
# Rattus norvegicus [7] = test: Ratio between the distribution of radioactivity of brain to that of blood tissue of rats at 4 hr after an intravenous administration; type: ADME, organism-based; outline: as §2
# Rattus norvegicus [8] = test: Distribution of radioactivity in brain tissue of rats at 1 day after an intravenous injection; Value expressed as mean % injected dose, Range- 0.007-0.008; type: ADME, organism-based; details: in vivo, 24 h; outline: as §1
# Rattus norvegicus [9] = test: Distribution of radioactivity in thyroid tissue of rats at 2 hr after an intravenous injection; Value expressed as mean % injected dose, Range- 92-159; type: ADME, organism-based, Thyroid gland; details: in vivo; outline: as §1
# Rattus norvegicus [10] = test: Distribution of radioactivity in heart tissue of rats at 1 day after an intravenous injection; Value expressed as mean % injected dose, Range- 0.02-0.02; type: ADME, organism-based; details: in vivo, 24 h; outline: as §1
# Rattus norvegicus [11] = test: Distribution of radioactivity in lung tissue of rats at 1 hr after an intravenous injection; Value expressed as mean % injected dose, Range- 0.66-0.77; type: ADME, organism-based; details: in vivo; outline: as §1
# Rattus norvegicus [12] = test: Distribution of radioactivity in thyroid tissue of rats at 30 mins after an intravenous injection; Value expressed as mean % injected dose, Range- 18.74-30.84; type: ADME, organism-based, Thyroid gland; details: in vivo, 0.5 h; outline: as §1
# Rattus norvegicus [13] = test: Distribution of radioactivity in blood of rats at 1 hr after an intravenous injection; Value expressed as mean % injected dose, Range-0.9-1.03; type: ADME, organism-based; details: in vivo; outline: as §1
# Rattus norvegicus [14] = test: Distribution of radioactivity in lung tissue of rats at 30 mins after an intravenous injection; Value expressed as mean % injected dose, Range- 0.65-0.87; type: ADME, organism-based; details: in vivo, 0.5 h; outline: as §1
# Rattus norvegicus [15] = test: Distribution of radioactivity in blood of rats at 5 mins after an intravenous injection; Value expressed as mean % injected dose, Range-0.81-1; type: ADME, organism-based; details: in vivo; outline: as §1
# Rattus norvegicus [16] = test: Ratio between the distribution of radioactivity of brain to that of blood tissue of rats at 2 hr after an intravenous administration; type: ADME, organism-based; outline: as §2
# Rattus norvegicus [17] = test: Distribution of radioactivity in blood of rats at 2 hr after an intravenous injection; Value expressed as mean % injected dose, Range = 0.71-0.87; type: ADME, organism-based; details: in vivo; outline: as §1
# Rattus norvegicus [18] = test: Distribution of radioactivity in liver tissue of rats at 30 mins after an intravenous injection; Value expressed as mean % injected dose, Range- 0.97-1.41; type: ADME, organism-based; details: in vivo, 0.5 h; outline: as §1
# Rattus norvegicus [19] = test: Distribution of radioactivity in blood of rats at 30 mins after an intravenous injection; Value expressed as mean % injected dose, Range = 0.68-1.03; type: ADME, organism-based; details: in vivo, 0.5 h; outline: as §1
# Rattus norvegicus [20] = test: Distribution of radioactivity in blood of rats at 1 day after an intravenous injection; Value expressed as mean % injected dose, Range- 0.03-0.03; type: ADME, organism-based; details: in vivo, 24 h; outline: as §1
# Rattus norvegicus [21] = test: Distribution of radioactivity in liver tissue of rats at 1 day after an intravenous injection; Value expressed as mean % injected dose, Range- 0.02-0.02; type: ADME, organism-based; details: in vivo, 24 h; outline: as §1
# Rattus norvegicus [22] = test: Distribution of radioactivity in brain tissue of rats at 2 mins after an intravenous injection; Value expressed as mean % injected dose, Range- 0.77-0.97; type: ADME, organism-based; details: in vivo; outline: as §1
# Rattus norvegicus [23] = test: Distribution of radioactivity in lung tissue of rats at 5 mins after an intravenous injection; Value expressed as mean % injected dose, Range- 0.98-1.22; type: ADME, organism-based; details: in vivo; outline: as §1
# Rattus norvegicus [24] = test: Distribution of radioactivity in liver tissue of rats at 2 hr after an intravenous injection; Value expressed as mean % injected dose, Range- 0.42-0.62; type: ADME, organism-based; details: in vivo; outline: as §1
smiles,measurement,setting,value
CCC1(CCC/C=C/I)C(=O)NC(=O)NC1=O,Activity,Rattus norvegicus [1],2.69
same,Activity,Rattus norvegicus [2],0.33
same,Activity,Rattus norvegicus [3],0.19
same,Activity,Rattus norvegicus [4],0.52
same,Ratio,Rattus norvegicus [5],0.91
same,Activity,Rattus norvegicus [6],0.18
same,Ratio,Rattus norvegicus [7],0.07
same,Activity,Rattus norvegicus [8],0.007
same,Activity,Rattus norvegicus [9],130
same,Activity,Rattus norvegicus [10],0.02
same,Activity,Rattus norvegicus [11],0.72
same,Activity,Rattus norvegicus [12],26.16
same,Activity,Rattus norvegicus [13],0.97
same,Activity,Rattus norvegicus [14],0.79
same,Activity,Rattus norvegicus [15],0.9
same,Ratio,Rattus norvegicus [16],0.14
same,Activity,Rattus norvegicus [17],0.76
same,Activity,Rattus norvegicus [18],1.21
same,Activity,Rattus norvegicus [19],0.92
same,Activity,Rattus norvegicus [20],0.03
same,Activity,Rattus norvegicus [21],0.02
same,Activity,Rattus norvegicus [22],0.83
same,Activity,Rattus norvegicus [23],1.08
same,Activity,Rattus norvegicus [24],0.5
